In ChEMBL document CHEMBL1157556, “Synthesis and biological screening of a combinatorial library of beta-chlorovinyl chalcones as anticancer, anti-inflammatory and antimicrobial agents” (Bioorg Med Chem, 2010):
In brackets after ≈: the same amount, converted by molar mass.

Assays:
[1] = system: Penicillium chrysogenum; assay: Antifungal activity against Penicillium chrysogenum MTCC 1996 at 100 ug/ml after 48 hrs agar diffusion method; assay type: functional
Outline: (§1)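 Fungal spore suspensions in sterile distilled water adjusted to 10⁶ cfu/mL; 0.1 mL spread on Sabouraud dextrose agar. Wells of 6 mm filled with 0.1 mL compound dilution in DMSO. DMSO (1%) control; nystatin (30 µg/mL) reference. Duplicate plates incubated at 28 °C for 48 h. Activity read as inhibition zone diameter in mm.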

[2] = system: Trichoderma viride; assay: Antifungal activity against Trichoderma viride MTCC 167 at 100 ug/ml after 48 hrs agar diffusion method; assay type: functional; conditions: for zone of inhibition at 100 µg/mL: MTCC 167, 48 h, read-out: IZ; outline: as §1
[3] = system: Aspergillus niger; assay: Antifungal activity against Aspergillus niger MTCC 1781 at 100 ug/ml after 48 hrs agar diffusion method; assay type: functional; conditions: for zone of inhibition at 100 µg/mL: MTCC 1781, 48 h, read-out: IZ; outline: as §1
[4] = system: Aspergillus flavus; assay: Antifungal activity against Aspergillus flavus MTCC 2501 at 100 ug/ml after 48 hrs agar diffusion method; assay type: functional; conditions: for zone of inhibition at 100 µg/mL: MTCC 2501, 48 h, read-out: IZ; outline: as §1
[5] = system: THP-1; assay: Antiinflammatory activity in human THP1 cells assessed as inhibition of LPS-induced IL6 release at 10 uM after 24 hrs by ELISA; assay type: functional; conditions: THP-1, 24 h
Outline: (§2)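 THP-1 cells grown in RPMI 1640 with 10% FBS, penicillin and streptomycin, then PMA-differentiated. Compounds in 0.5% DMSO preincubated 30 min at 37 °C before LPS (E. coli 0127:B8) stimulation. TNF-α and IL-6 release measured by kit per the manufacturer (BD Biosciences). Percent inhibition calculated relative to control. Dexamethasone 1 µM as reference.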

[6] = system: Bacillus subtilis; assay: Antibacterial activity against Bacillus subtilis MTCC 1789 after 24 hrs; assay type: functional; conditions: MTCC 1789, 24 h
Outline: (§3)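 Agar well diffusion on Mueller Hinton agar seeded with 0.1 mL of a 10⁵ cfu/mL suspension in 0.85% saline. Compounds dissolved in DMSO, final concentrations 25–250 µg/mL, 0.1 mL loaded per 6 mm well. DMSO (1%) control; tetracycline (10 µg/mL) reference. Duplicate plates incubated 24 h at 37 °C. Inhibition zone read in mm. MIC taken as lowest concentration giving complete growth inhibition.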

[7] = system: HCT-116; assay: Anticancer activity against human HCT116 cells at 10 uM after 48 hrs by propidium iodide fluorescence assay; assay type: functional
Outline: (§4)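 Propidium iodide DNA-fluorescence assay. Seeding 3000–7500 cells/well, 24 h recovery at 37 °C in 5% CO₂. Compounds in 0.1% DMSO added to triplicate wells at 10 µM. Flavopiridol 700 nM and gemcitabine 500 nM as reference inhibitors. Plates frozen at −80 °C for 24 h, thawed to room temperature, fluorescence read at excitation 530 nm and emission 620 nm. Percent cytotoxicity calculated.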

[8] = system: Escherichia coli; assay: Antibacterial activity against Escherichia coli MTCC 1650 after 24 hrs; assay type: functional; conditions: MTCC 1650, 24 h; outline: as §3
[9] = system: Staphylococcus aureus; assay: Antibacterial activity against Staphylococcus aureus MTCC 96 after 24 hrs; assay type: functional; conditions: MTCC 96, 24 h; outline: as §3
[10] = system: Klebsiella pneumoniae; assay: Antibacterial activity against Klebsiella pneumoniae NCIM 2957 after 24 hrs; assay type: functional; conditions: NCIM 2957, 24 h; outline: as §3
[11] = system: Proteus vulgaris; assay: Antibacterial activity against Proteus vulgaris MTCC 1771 after 24 hrs; assay type: functional; conditions: MTCC 1771, 24 h; outline: as §3
[12] = system: Calu-1; assay: Anticancer activity against human Calu1 cells at 10 uM after 48 hrs by propidium iodide fluorescence assay; assay type: functional; outline: as §4
[13] = system: THP-1; assay: Cytotoxicity against human THP1 cells assessed as CCK8 release at 10 uM after 24 hrs by ELISA; assay type: cell-based; conditions: thp-1, 24 h
Outline: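 Same THP-1 cytokine-assay cells, with compounds in 0.5% DMSO and LPS stimulation, were scored in parallel for cytotoxicity by CCK-8.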

[14] = system: THP-1; assay: Antiinflammatory activity in human THP1 cells assessed as inhibition of LPS-induced TNFalpha release at 10 uM after 24 hrs by ELISA; assay type: functional; conditions: THP-1, 24 h; outline: as §2
[15] = system: PANC-1; assay: Anticancer activity against human PANC1 cells at 10 uM after 48 hrs by propidium iodide fluorescence assay; assay type: functional; outline: as §4
[16] = system: ACHN; assay: Anticancer activity against human ACHN cells at 10 uM after 48 hrs by propidium iodide fluorescence assay; assay type: functional; outline: as §4
[17] = system: Proteus vulgaris; assay: Antibacterial activity against Proteus vulgaris MTCC 1771 at 50 ug/ml after 24 hrs agar diffusion method; assay type: functional; conditions: MTCC 1771, 24 h, read-out: IZ; outline: as §3
[18] = system: NCI-H460; assay: Anticancer activity against human H460 cells at 10 uM after 48 hrs by propidium iodide fluorescence assay; assay type: functional; outline: as §4
[19] = system: Bacillus subtilis; assay: Antibacterial activity against Bacillus subtilis MTCC 1789 at 50 ug/ml after 24 hrs agar diffusion method; assay type: functional; conditions: MTCC 1789, 24 h, read-out: IZ; outline: as §3
[20] = system: Escherichia coli; assay: Antibacterial activity against Escherichia coli MTCC 1650 at 50 ug/ml after 24 hrs agar diffusion method; assay type: functional; conditions: MTCC 1650, 24 h, read-out: IZ; outline: as §3
[21] = system: Klebsiella pneumoniae; assay: Antibacterial activity against Klebsiella pneumoniae NCIM 2957 at 50 ug/ml after 24 hrs agar diffusion method; assay type: functional; conditions: NCIM 2957, 24 h, read-out: IZ; outline: as §3
[22] = system: Staphylococcus aureus; assay: Antibacterial activity against Staphylococcus aureus MTCC 96 at 50 ug/ml after 24 hrs agar diffusion method; assay type: functional; conditions: MTCC 96, 24 h, read-out: IZ; outline: as §3

Compound	inhibition at 10 µM [5] [%]	MIC [6] [µg/mL]	Activity [7] [%]	MIC [8] [µg/mL]	MIC [9] [µg/mL]	MIC [10] [µg/mL]	MIC [11] [µg/mL]	Activity [12] [%]	Activity [13] [%]	inhibition at 10 µM [14] [%]	Activity [15] [%]	Activity [16] [%]	zone of inhibition at 50 µg/mL [17] [mm]	Activity [18] [%]	zone of inhibition at 50 µg/mL [19] [mm]	zone of inhibition at 100 µg/mL [4] [mm]	zone of inhibition at 50 µg/mL [20] [mm]	zone of inhibition at 100 µg/mL [2] [mm]	zone of inhibition at 50 µg/mL [21] [mm]	zone of inhibition at 50 µg/mL [22] [mm]	other results
NYSTATIN	–	–	–	–	–	–	–	–	–	–	–	–	–	–	–	–	–	–	–	–	inhibition zone (IZ) [1]: 14 mm; inhibition zone (IZ) [2]: 12 mm; inhibition zone (IZ) [3]: 13 mm; inhibition zone (IZ) [4]: 16 mm
COc1ccc(C(=O)/C=C/C=C(\Cl)c2ccc(OC)cc2OC)c(OC)c1	27	50 (≈ 129 µM)	29	50 (≈ 129 µM)	50 (≈ 129 µM)	50 (≈ 129 µM)	50 (≈ 129 µM)	24	0	0	23	26	13	18	–	–	–	–	–	–	zone of inhibition at 100 µg/mL [3]: 13 mm
COc1ccc(C(=O)/C=C/C=C(\Cl)c2ccc(F)cc2)c(OC)c1	44	50 (≈ 144 µM)	14	50 (≈ 144 µM)	50 (≈ 144 µM)	50 (≈ 144 µM)	50 (≈ 144 µM)	36	0	0	23	30	16	26	10	10	11	–	–	–	–
COc1ccc(C(=O)/C=C/C=C(\Cl)c2ccc(OC)cc2OC)cc1	40	50 (≈ 139 µM)	0	50 (≈ 139 µM)	50 (≈ 139 µM)	50 (≈ 139 µM)	50 (≈ 139 µM)	7	35	0	7	33	–	15	12	10	10	12	–	–	zone of inhibition at 100 µg/mL [3]: 11 mm
COc1ccc(C(=O)/C=C/C=C(\Cl)c2cccc(Cl)c2)cc1	3	50 (≈ 150 µM)	31	50 (≈ 150 µM)	50 (≈ 150 µM)	50 (≈ 150 µM)	50 (≈ 150 µM)	20	35	1	18	22	15	26	15	8	10	11	17	13	–
COc1ccc(C(=O)/C=C/C=C(\Cl)c2ccc(Br)cc2)cc1	97	50 (≈ 132 µM)	20	50 (≈ 132 µM)	50 (≈ 132 µM)	50 (≈ 132 µM)	50 (≈ 132 µM)	29	30	66	25	39	–	20	–	8	–	8	11	12	zone of inhibition at 100 µg/mL ([1]; MTCC 1996, 48 h, read-out: IZ): 12 mm
CN(C)[C@@H]1C(O)=C(C(N)=O)C(=O)[C@@]2(O)C(O)=C3C(=O)c4c(O)cccc4[C@@](C)(O)[C@H]3C[C@@H]12 [TETRACYCLINE]	–	–	–	–	–	–	–	–	–	–	–	–	16	–	18	–	15	–	20	18	–
